We go through six compounds from article PMC9749463 (European Journal of Pharmacology, 2021).

The structures appear in SMILES notation. Read-outs that look alike come from different tables or passages of the source.

The test system of one series is human recombinant CaV1.2. The settings on record: 30 μM, manual patch-clamp; ref Crumb et al., 2016; cited from earlier work. (In general: In patch-clamp work, channel activity is measured electrically.)
For a further series, the system named is human recombinant NaV1.5. The settings on record: 30 μM, manual patch-clamp; ref Crumb et al., 2016; cited from earlier work.
Series [1] addresses T1, Kir2.1 (Homo sapiens, UniProt P63252).
T1 sequence (P63252 1-427): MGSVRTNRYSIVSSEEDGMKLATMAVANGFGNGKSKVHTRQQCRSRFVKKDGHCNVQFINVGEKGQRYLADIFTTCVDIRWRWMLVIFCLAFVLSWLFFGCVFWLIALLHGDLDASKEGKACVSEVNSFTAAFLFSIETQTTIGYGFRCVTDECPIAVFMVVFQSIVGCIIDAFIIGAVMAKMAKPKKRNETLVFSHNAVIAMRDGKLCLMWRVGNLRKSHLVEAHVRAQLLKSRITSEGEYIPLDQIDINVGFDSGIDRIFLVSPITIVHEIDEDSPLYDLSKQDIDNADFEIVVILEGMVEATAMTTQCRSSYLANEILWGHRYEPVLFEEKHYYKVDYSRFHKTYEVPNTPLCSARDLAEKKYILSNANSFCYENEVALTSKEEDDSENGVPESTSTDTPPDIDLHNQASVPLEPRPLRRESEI
The settings on record: read-out: IC50 Kir2.1; manual patch-clamp; ref Crumb et al., 2016; cited from earlier work.

Series [2] deals with Kir2.1. To be noted: read-out: IC50 Kir2.1 outward component; ref Rodriguez-Menchaca et al., 2008; cited from earlier work.
In the next series the test system is human recombinant KV7.1. The settings on record: 30 μM, manual patch-clamp; ref Crumb et al., 2016; cited from earlier work.
Another series has as its system human recombinant KV4.3. To be noted: 30 μM, manual patch-clamp; ref Crumb et al., 2016; cited from earlier work.
The next series concerns the target CaV1.2/β2/α2δ1 (Homo sapiens, UniProt Q13936). Briefly: automated patch-clamp. The series is classed as cell-based. The settings on record: CdCl2 0.2 mM, end of recording.
Series [3] concerns Kir2.1. The settings on record: read-out: IC50 Kir2.1; QPatch II platform; ref Okada et al., 2021; cited from earlier work.
Series [4] concerns human adult cardiomyocytes. To be noted: potassium in buffer decreased from 4 mM to 2.5 mM; ref Jordaan et al., 2021; cited from earlier work.
For series [5] the following is noted: HCQ monotherapy, meta-analysis of 28 clinical studies; ref Oscanoa et al., 2020; cited from earlier work.
Series [6] deals with hERG. To be noted: read-out: IC50 hERG; QPatch II platform; ref Okada et al., 2021; cited from earlier work. On the technique in general: hERG is a cardiac potassium channel; its block is linked to QT prolongation.
For series [7] the following is noted: ref Carlsson et al., 2020; cited from earlier work.
A further series concerns Plasmodium falciparum. To be noted: isolates grown in human erythrocytes; ref Warhurst et al., 2003; cited from earlier work.
Series [8] addresses T1, Kir2.1. Briefly: automated patch-clamp. Format: cell-based. The settings on record: levorotatory enantiomer the most potent.
The conditions of series [9]: ref Wainer et al., 1994; cited from earlier work.
A further series addresses NaV1.5 (Homo sapiens, UniProt Q14524). Briefly: automated patch-clamp. Format: cell-based. The settings on record: for decrease of NaV1.5 current: up to the highest tested concentration of 90 μM, attributable to current rundown.
For series [10] the following is noted: in vitro; ref McLachlan et al., 1993; cited from earlier work.
Another series relates to rabbit Purkinje fibers. As to the kind of experiment: current clamp action potential recording on excised rabbit Purkinje fibers. The settings on record: for effect on membrane and AP parameters: 0.3 μM, any beating rate. An outline of the steps:
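Purkinje fibers came from male New Zealand rabbits (1.7–2.1 kg). They were superfused at 10 mL/min and 36 ± 1 °C with bicarbonate buffer at pH 7.4. APs were recorded with 3 M KCl microelectrodes under pacing at 3, 1 and 0.25 Hz. Test compound (0.3, 3, 10, 30 μM) was applied for 30 min each, ascending, followed by 30 min washout; n = 6. Analysis used ANOVA with Dunnett versus baseline.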

The test system of series [11] is human immune-deficiency virus serotype 1. To be noted: human T-cell lines and macrophage hybridoma; ref Chiang et al., 1996; cited from earlier work.
Series [12] deals with hERG (Homo sapiens, UniProt Q12809). As to the kind of experiment: automated patch-clamp. The series is classed as cell-based. The settings on record: ratio of IC50 values.
For a further series, the target named is T2, KV4.3/KChIP2.2 (Homo sapiens, UniProt Q9UK17).
T2 sequence (Q9UK17 1-655): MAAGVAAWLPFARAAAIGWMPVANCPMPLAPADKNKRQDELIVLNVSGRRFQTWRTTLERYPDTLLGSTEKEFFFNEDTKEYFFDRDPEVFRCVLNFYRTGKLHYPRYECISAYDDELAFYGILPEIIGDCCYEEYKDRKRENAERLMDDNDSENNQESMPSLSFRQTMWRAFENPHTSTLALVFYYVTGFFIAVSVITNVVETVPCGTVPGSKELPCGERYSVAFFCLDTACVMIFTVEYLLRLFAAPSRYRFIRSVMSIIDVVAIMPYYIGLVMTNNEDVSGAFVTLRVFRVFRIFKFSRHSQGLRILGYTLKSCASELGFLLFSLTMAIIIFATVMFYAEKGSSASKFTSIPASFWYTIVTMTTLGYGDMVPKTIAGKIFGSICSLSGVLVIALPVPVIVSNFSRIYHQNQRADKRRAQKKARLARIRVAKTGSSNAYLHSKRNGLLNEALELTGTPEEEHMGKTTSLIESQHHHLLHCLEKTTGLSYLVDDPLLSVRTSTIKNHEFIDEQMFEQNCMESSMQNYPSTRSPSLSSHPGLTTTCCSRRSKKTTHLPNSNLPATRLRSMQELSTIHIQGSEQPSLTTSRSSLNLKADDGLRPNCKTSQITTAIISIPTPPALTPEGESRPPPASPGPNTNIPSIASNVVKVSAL
T2 sequence (Q9NS61 1-252 isoform Q9NS61-2 partner): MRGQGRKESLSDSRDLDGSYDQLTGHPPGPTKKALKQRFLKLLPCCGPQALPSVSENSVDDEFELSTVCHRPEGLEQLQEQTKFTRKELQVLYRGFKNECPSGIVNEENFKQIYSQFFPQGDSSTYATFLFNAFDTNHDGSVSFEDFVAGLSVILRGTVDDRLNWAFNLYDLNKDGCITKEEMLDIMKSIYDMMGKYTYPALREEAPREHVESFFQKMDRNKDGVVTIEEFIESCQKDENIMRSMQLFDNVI
Briefly: automated patch-clamp. The series is classed as cell-based. The gist of the method: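 CHO cells constitutively expressing human KV4.3/KChIP2.2 were whole-cell recorded at room temperature. Cells were held at −80 mV and stepped to +20 mV with 500 ms pulses. Test compound was applied at six cumulative ascending concentrations up to 90 μM in 0.3% or 1% DMSO with 1% Pluronic F-68. Leak was removed with 30 μM SKF-96365. Integral charge was normalized to pre-drug, and IC50 was fitted sigmoidally (0–100% constrained) with 95% CI.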

The next series addresses KV7.1/minK (Homo sapiens, UniProt P51787). Briefly: automated patch-clamp. The series is classed as cell-based.

Chain of NaV1.5 (Q14524 whole entry): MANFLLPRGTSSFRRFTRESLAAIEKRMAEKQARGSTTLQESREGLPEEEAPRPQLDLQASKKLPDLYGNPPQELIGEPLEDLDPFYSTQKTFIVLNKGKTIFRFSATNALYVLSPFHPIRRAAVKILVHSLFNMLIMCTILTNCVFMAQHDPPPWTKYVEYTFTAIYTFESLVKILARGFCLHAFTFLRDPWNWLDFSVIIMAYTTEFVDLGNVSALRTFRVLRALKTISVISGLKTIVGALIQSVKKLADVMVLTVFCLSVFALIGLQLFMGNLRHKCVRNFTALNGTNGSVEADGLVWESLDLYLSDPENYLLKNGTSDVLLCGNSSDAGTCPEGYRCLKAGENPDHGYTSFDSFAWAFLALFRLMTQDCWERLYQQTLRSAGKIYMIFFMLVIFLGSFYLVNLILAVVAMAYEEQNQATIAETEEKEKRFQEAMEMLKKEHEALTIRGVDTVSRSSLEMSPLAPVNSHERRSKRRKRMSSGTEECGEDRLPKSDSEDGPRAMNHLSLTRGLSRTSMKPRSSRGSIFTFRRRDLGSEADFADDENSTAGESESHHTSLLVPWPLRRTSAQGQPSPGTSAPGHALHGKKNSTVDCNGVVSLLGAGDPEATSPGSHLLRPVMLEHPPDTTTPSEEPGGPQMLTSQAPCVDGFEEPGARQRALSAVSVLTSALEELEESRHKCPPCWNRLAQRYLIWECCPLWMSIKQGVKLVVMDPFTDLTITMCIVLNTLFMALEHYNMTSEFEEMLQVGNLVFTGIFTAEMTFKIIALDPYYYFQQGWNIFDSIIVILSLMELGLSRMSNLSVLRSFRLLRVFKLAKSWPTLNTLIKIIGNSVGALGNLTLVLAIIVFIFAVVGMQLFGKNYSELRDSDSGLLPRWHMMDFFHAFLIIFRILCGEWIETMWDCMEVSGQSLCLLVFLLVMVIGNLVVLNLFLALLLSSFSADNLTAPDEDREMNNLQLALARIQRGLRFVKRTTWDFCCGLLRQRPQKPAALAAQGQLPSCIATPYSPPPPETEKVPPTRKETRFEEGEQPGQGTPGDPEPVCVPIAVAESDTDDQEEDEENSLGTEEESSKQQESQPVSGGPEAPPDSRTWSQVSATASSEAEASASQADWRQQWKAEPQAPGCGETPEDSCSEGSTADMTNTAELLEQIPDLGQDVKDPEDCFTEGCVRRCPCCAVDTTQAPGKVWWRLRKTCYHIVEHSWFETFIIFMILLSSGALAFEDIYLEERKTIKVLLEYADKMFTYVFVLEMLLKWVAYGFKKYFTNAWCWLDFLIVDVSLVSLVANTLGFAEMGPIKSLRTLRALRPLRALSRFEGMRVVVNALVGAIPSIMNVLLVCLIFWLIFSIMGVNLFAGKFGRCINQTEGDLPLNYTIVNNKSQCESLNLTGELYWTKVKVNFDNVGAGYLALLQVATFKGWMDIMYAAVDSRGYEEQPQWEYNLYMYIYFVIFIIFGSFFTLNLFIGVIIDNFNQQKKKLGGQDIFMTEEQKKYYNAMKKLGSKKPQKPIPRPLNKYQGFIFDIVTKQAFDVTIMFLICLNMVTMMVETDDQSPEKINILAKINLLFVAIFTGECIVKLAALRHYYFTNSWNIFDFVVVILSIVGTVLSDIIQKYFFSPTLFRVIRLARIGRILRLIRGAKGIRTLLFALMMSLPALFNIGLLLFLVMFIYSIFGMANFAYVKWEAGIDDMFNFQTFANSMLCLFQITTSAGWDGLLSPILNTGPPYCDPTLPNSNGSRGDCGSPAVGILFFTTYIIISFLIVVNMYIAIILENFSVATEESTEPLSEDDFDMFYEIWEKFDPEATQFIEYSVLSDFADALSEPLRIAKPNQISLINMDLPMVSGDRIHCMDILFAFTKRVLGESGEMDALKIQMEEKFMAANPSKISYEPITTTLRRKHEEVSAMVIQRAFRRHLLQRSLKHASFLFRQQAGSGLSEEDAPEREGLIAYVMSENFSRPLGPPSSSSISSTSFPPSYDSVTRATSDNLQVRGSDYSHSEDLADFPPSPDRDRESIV
Chain of KV7.1/minK (P51787 whole entry): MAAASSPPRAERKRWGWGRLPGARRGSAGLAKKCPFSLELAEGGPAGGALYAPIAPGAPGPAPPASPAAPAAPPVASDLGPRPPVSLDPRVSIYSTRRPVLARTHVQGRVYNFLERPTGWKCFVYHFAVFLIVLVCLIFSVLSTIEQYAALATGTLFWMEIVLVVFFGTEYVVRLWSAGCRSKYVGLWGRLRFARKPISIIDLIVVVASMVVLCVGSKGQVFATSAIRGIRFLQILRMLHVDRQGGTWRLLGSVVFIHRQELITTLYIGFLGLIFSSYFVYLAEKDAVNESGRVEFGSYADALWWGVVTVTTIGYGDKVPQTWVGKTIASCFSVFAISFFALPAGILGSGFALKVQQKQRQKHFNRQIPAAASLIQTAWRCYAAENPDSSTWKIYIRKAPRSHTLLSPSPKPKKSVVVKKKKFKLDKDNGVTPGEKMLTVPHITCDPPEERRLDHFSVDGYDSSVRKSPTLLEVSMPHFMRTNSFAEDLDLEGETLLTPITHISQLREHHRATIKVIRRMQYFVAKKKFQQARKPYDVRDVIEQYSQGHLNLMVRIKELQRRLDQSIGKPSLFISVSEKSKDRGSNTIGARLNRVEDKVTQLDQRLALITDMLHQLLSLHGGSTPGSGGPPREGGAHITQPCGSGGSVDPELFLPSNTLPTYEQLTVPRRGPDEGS
Chain of hERG (Homo sapiens, UniProt Q12809) (Q12809 whole entry): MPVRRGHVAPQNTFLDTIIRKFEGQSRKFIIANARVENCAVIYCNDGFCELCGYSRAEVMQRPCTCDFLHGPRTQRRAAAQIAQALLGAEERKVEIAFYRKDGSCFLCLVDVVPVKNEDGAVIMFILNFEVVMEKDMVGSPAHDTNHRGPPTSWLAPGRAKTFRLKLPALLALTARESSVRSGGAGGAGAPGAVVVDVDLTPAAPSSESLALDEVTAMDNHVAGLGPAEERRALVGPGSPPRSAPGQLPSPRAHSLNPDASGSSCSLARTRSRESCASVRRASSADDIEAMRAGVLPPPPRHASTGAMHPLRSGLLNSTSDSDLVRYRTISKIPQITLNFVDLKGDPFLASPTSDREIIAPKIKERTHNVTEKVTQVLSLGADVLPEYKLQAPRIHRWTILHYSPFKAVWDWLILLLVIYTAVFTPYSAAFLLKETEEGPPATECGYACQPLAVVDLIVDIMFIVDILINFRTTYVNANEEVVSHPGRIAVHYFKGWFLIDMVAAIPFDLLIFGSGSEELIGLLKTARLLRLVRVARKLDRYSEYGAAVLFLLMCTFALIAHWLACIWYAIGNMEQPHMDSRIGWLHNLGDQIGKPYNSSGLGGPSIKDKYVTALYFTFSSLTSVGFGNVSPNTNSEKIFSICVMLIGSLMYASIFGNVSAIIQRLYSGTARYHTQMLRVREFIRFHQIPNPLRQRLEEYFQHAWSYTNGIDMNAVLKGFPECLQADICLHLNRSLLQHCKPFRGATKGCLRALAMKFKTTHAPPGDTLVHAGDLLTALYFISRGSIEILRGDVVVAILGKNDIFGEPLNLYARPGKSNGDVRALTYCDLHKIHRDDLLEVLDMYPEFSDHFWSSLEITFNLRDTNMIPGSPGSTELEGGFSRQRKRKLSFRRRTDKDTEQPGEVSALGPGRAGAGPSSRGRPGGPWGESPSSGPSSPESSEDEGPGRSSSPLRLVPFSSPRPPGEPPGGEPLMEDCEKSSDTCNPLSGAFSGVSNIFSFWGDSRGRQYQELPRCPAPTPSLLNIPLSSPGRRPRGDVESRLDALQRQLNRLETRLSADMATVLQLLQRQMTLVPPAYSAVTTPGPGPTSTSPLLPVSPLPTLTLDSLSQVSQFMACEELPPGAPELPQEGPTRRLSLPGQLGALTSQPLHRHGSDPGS

As a reminder, the IC50 is the concentration needed to halve the response being measured. Turning to `CCN(CC)CCCC(C)Nc1ccnc2cc(Cl)ccc12` (stereo not drawn) [CQ, chloroquine], the “inhibition of CaV1.2” value in the series on human recombinant CaV1.2 is “less than 20%”. For the same compound, the “inhibition of NaV1.5” value in the series with human recombinant NaV1.5 is given as “less than 20%”. For the same compound, the IC50 at Kir2.1 [1] is 11 µM; in the series with Kir2.1 [2], 9 µM. Moreover, the “inhibition of KV7.1” value with human recombinant KV7.1 was “less than 20%”. Further, in the series with human recombinant KV4.3, the “inhibition of KV4.3” value is listed as “less than 20%”.

With `[Cl][Cd][Cl]` [CdCl2], the “effect on CaV1.2 currents” value at CaV1.2/β2/α2δ1 is listed as “inhibited all the currents”.

With `CCN(CCO)CCCC(C)Nc1ccnc2cc(Cl)ccc12` (stereo not drawn) [HCQ, Hydroxychloroquine], the IC50 in the series on Kir2.1 [3] is 30 µM; in the series with hERG [6], 17 µM. In series [4], the “proarrhythmic risk at reduced potassium” value is on record as “proarrhythmic risk rose significantly”. For the same compound, the “occurrence of QT-prolongations” value in series [5] was “below 2%”. Moreover, the “plasma concentrations relative to blood” value in series [7] is given as “two-fold lower”.

As for `CCN(CCO)CCCC(C)Nc1ccnc2cc(Cl)ccc12` (stereo not drawn) [R(-)HCQ], in the series with Plasmodium falciparum, the “inhibition of Plasmodium falciparum proliferation, comparison of enantiomers” value is given as “identical IC50 values”. For the same compound, the “block-potency ratio of the enantiomers against Kir2.1” value on Kir2.1 [8] is “two-fold”. In addition, the “accumulation in ocular tissue” value in series [9] is on record as “preferential accumulation”. Besides, the “decrease of NaV1.5 current” value on NaV1.5 is on record as “below 10%”. For the same compound, the “free fraction (plasma protein binding)” value in series [10] is 63%. In addition, the “effect on membrane and AP parameters” value in the series with rabbit Purkinje fibers was “neither R(-)HCQ nor S(+)HCQ had a significant effect”. In addition, the autogenic activity result in the series with rabbit Purkinje fibers (10 μM and 30 μM) was “inducing autogenic activity”. Besides, the “decrease of median resting membrane potential” value with rabbit Purkinje fibers (30 μM, 60 bpm (1 Hz)) turned out to be 20%. Besides, the “increase of AP duration at near complete repolarization (APD90)” value in the series with rabbit Purkinje fibers (30 μM, 180 bpm, n = 2 readings) came to 25%. Moreover, in the series with rabbit Purkinje fibers (any concentration and pacing rate), the “early after depolarizations (EADs)” value is on record as “no torsadogenic early after depolarizations (EADs) events were observed”. The “inhibition of HIV-1 replication, comparison of enantiomers” value in series [11] is “equipotent”. The “greater potency of R(-)HCQ over S(+)HCQ on hERG” value at hERG [12] amounted to 3.7 fold.

On to `CCN(CCO)CCC[C@H](C)Nc1ccnc2cc(Cl)ccc12` [S(+)HCQ], for which, in the series with Plasmodium falciparum, the “inhibition of Plasmodium falciparum proliferation, comparison of enantiomers” value is reported as “identical IC50 values”. Besides, the “decrease of NaV1.5 current” value on NaV1.5 is on record as “below 10%”. Besides, the “free fraction (plasma protein binding)” value in series [10] is reported as 36%. The “effect on membrane and AP parameters” value with rabbit Purkinje fibers was “neither R(-)HCQ nor S(+)HCQ had a significant effect”. Also, the “abnormal AP exhibiting EADs” value with rabbit Purkinje fibers (10 μM, 15 bpm) is “one of the six fibers”; in the series on rabbit Purkinje fibers (30 μM, 15 bpm, fibers that could follow pacing), “one of the four fibers”. In addition, the “increase of median APD90” value with rabbit Purkinje fibers (10 μM, 15 bpm) turned out to be 56%; in the series on rabbit Purkinje fibers (10 μM, 60 bpm), 34%; with rabbit Purkinje fibers (10 μM, 180 bpm), 12%. Moreover, the “median APD90 duration in presence of drug” value in the series with rabbit Purkinje fibers (10 μM, 15 bpm) was found to be 827 ms; with rabbit Purkinje fibers (10 μM, 60 bpm) it was 481 ms; with rabbit Purkinje fibers (10 μM, 180 bpm) it was 246 ms. Besides, the “decrease of median resting membrane potential” value in the series with rabbit Purkinje fibers (30 μM, 180 bpm (3 Hz)) amounted to 11%. Besides, the “autogenic activity escaping electrical pacing” value in the series on rabbit Purkinje fibers (30 μM, all rates) is given as “two out of six fibers”. The “inhibition of HIV-1 replication, comparison of enantiomers” value in [11] is “equipotent”.

For `CC(C)COCC(CN(Cc1ccccc1)c1ccccc1)N1CCCC1` (stereo not drawn) [bepridil], the values for the IC50 against KV4.3/KChIP2.2, against KV7.1/minK and on NaV1.5 were 11 µM, 7.2 µM and 2.5 µM, respectively.
